Experimental data: ChEMBL document CHEMBL2311264, “Synthesis and anticancer activity of heteroaromatic linked 4β-amido podophyllotoxins as apoptotic inducing agents” (Bioorg Med Chem Lett, 2013)
Activity calls are given as the source filed them. No cut-off for these calls is given here.

Experiments:
[1] = tested on: HeLa; assay: Cytotoxicity against human HeLa cells […] by MTT assay; format: functional, cell-based
[2] = tested on: B16; assay: Cytotoxicity against mouse B16 cells […] by MTT assay; format: functional, cell-based
[3] = tested on: A549; assay: Cytotoxicity against human A549 cells […] by MTT assay; format: functional, cell-based
[4] = tested on: ACHN; assay: Cytotoxicity against human ACHN cells […] by MTT assay; format: functional, cell-based
[5] = tested on: HT-29; assay: Cytotoxicity against human HT-29 cells after 72 hrs by MTT assay; format: functional, cell-based; settings: HT-29, 72 h
[6] = tested on: A549; assay: Induction of cell cycle arrest in human A549 cells assessed as G1 phase cells at 1 uM by FACS analysis (reference value: 85.33%); format: functional
[7] = tested on: A549; assay: Induction of cell cycle arrest in human A549 cells assessed as G1 phase cells at 3 uM by FACS analysis (reference value: 85.33%); format: functional
[8] = tested on: A549; assay: Induction of cell cycle arrest in human A549 cells assessed as S phase cells at 1 uM by FACS analysis (reference value: 3.69%); format: functional
[9] = tested on: A549; assay: Induction of apoptosis in human A549 cells assessed as nuclear fragmentation at 3 uM after 24 hrs by Hoechst staining method; format: functional, cell-based
Procedure, shortened: (§1)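 Cells were seeded at 10,000 per coverslip and grown 24 h, then treated 24 h. Vehicle control was 0.001% DMSO; etoposide was the standard. Hoechst at […] with 4% paraformaldehyde was added for 30 min at 37 °C. Random fields were imaged by fluorescence microscopy and apoptotic cells scored manually by cytoplasmic condensation, apoptotic bodies, nuclear fragmentation and relative fluorescence.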

[10] = tested on: A549; assay: Induction of cell cycle arrest in human A549 cells assessed as sub G1 phase cells at 3 uM by FACS analysis (reference value: 1.08%); format: functional
[11] = tested on: A549; assay: Induction of apoptosis in human A549 cells assessed as increase in fluorescence at 3 uM after 24 hrs by Hoechst staining method relative to control; format: functional, cell-based; procedure, shortened: as §1
[12] = tested on: A549; assay: Induction of apoptosis in human A549 cells assessed as apoptotic bodies at 3 uM after 24 hrs by Hoechst staining method; format: functional, cell-based; procedure, shortened: as §1
[13] = tested on: A549; assay: Induction of cell cycle arrest in human A549 cells assessed as G2/M phase cells at 3 uM by FACS analysis (reference value: 9.89%); format: functional
[14] = tested on: A549; assay: Induction of cell cycle arrest in human A549 cells assessed as G2/M phase cells at 1 uM by FACS analysis (reference value: 9.89%); format: functional
[15] = tested on: A549; assay: Induction of apoptosis in human A549 cells assessed as DNA fragmentation at 3 uM after 48 hrs by agarose gel electrophoretic analysis; format: functional, cell-based
Procedure, shortened: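 Cells were seeded at 1 × 10^6/well and grown 48 h, then treated 48 h. Cells were pelleted and lysed. Lysate was given SDS and RNase-A at 56 °C for 2 h, then proteinase K at 37 °C for 2 h. DNA was precipitated with ammonium acetate and cold ethanol, washed with 80% ethanol and dissolved in TE. Laddering was read on 2% agarose gel in TE; 50 bp marker.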

[16] = tested on: A549; assay: Induction of apoptosis in human A549 cells assessed as cytoplasmic condensation at 3 uM after 24 hrs by Hoechst staining method; format: functional, cell-based; procedure, shortened: as §1
[17] = tested on: A549; assay: Induction of cell cycle arrest in human A549 cells assessed as S phase cells at 3 uM by FACS analysis (reference value: 3.69%); format: functional
[18] = tested on: A549; assay: Induction of apoptosis in human A549 cells assessed as increase in caspase3 activity at 3 uM after 48 hrs relative to control; format: functional
Procedure, shortened: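 A-549 cells were seeded at 2.5 × 10^6/well and treated 48 h alongside etoposide, then scraped and lysed on ice. Supernatant was mixed with 2X assay buffer and Ac-DEVD-AFC substrate for 1 h. Fluorescence (ex 400, em 505 nm) was read every 5 min, normalized to Bradford protein and expressed as fold over control. Two experiments, each in triplicate.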

[19] = tested on: A549; assay: Induction of cell cycle arrest in human A549 cells assessed as sub G1 phase cells at 1 uM by FACS analysis (reference value: 1.08%); format: functional

SMILES	IC50 [1] [µM]	IC50 [2] [µM]	IC50 [3] [µM]	IC50 [4] [µM]	IC50 [5] [µM]	further results
COc1cc(-c2cc(C(=O)N[C@@H]3c4cc5c(cc4[C@@H](c4cc(OC)c(OC)c(OC)c4)[C@H]4C(=O)OC[C@@H]43)OCO5)no2)cc(OC)c1OC	18.4	23.4	19.8	34.2	25.1	
COc1cc([C@@H]2c3cc4c(cc3[C@@H](NC(=O)c3cc(-c5ccc(C)cc5)on3)[C@H]3COC(=O)[C@H]23)OCO4)cc(OC)c1OC	5.26	20.3	24.7	28.5	27.9	
COc1cc(-c2cc(C(=O)N[C@@H]3c4cc5c(cc4[C@@H](c4cc(OC)c(OC)c(OC)c4)[C@H]4C(=O)OC[C@@H]43)OCO5)n[nH]2)cc(OC)c1OC	11.5	18.3	15.2	27.1	16.8	
COc1cc([C@@H]2c3cc4c(cc3[C@@H](NC(=O)c3cc(-c5ccc(F)c(F)c5)on3)[C@H]3COC(=O)[C@H]23)OCO4)cc(OC)c1OC	21.2	27.5	12.7	16.4	14.1	
COc1cc([C@@H]2c3cc4c(cc3[C@@H](O[C@@H]3O[C@@H]5CO[C@@H](C)O[C@H]5[C@H](O)[C@H]3O)[C@H]3COC(=O)[C@H]23)OCO4)cc(OC)c1O [ETOPOSIDE]	1.52	1.39	2.8			Activity [6]: 62.32%; Activity [7]: 31.49%; Activity [8]: 4.1%; Activity [9]: Active; Activity [10]: 8.3%; Activity [11]: Active; Activity [12]: Active; Activity [13]: 57.86%; Activity [14]: 32.33%; Activity [15]: Active; Activity [16]: Active; Activity [17]: 2.42%; fold change (FC) [18]: 6; Activity [19]: 1.25%
COc1ccc(-c2cc(C(=O)N[C@@H]3c4cc5c(cc4[C@@H](c4cc(OC)c(OC)c(OC)c4)[C@H]4C(=O)OC[C@@H]43)OCO5)nc3cc(-c4ccccc4)nn23)cc1	8.9	18.3	11.2	17.3	5.7	
COc1ccc(-c2cc(C(=O)N[C@@H]3c4cc5c(cc4[C@@H](c4cc(OC)c(OC)c(OC)c4)[C@H]4C(=O)OC[C@@H]43)OCO5)n[nH]2)cc1	9.4	9.5	5.3	11.6	8.4	
COc1cc([C@@H]2c3cc4c(cc3[C@@H](NC(=O)c3cc(-c5ccc(C)cc5)[nH]n3)[C@H]3COC(=O)[C@H]23)OCO4)cc(OC)c1OC	16.9	16.6	22.3	25.8	26.5	
COc1cc([C@@H]2c3cc4c(cc3[C@@H](NC(=O)c3cc(-c5ccc(F)cc5)on3)[C@H]3COC(=O)[C@H]23)OCO4)cc(OC)c1OC	16.6	23.5	20.6	15.6	19.9	
COc1cc([C@@H]2c3cc4c(cc3[C@@H](NC(=O)c3cc(-c5ccc([N+](=O)[O-])cc5)n5nc(-c6ccccc6)cc5n3)[C@H]3COC(=O)[C@H]23)OCO4)cc(OC)c1OC	12.1	18.4	10.6	17.7	10.9	
COc1cc(-c2cc(C(=O)N[C@@H]3c4cc5c(cc4[C@@H](c4cc(OC)c(OC)c(OC)c4)[C@H]4C(=O)OC[C@@H]43)OCO5)nc3cc(-c4ccccc4)nn23)cc(OC)c1OC	13.7	12.7	9.5	13.8	9.2	
COc1cc([C@@H]2c3cc4c(cc3[C@@H](NC(=O)c3cc(-c5ccc(F)cc5)[nH]n3)[C@H]3COC(=O)[C@H]23)OCO4)cc(OC)c1OC	15.2	26.1	21.2	18.3	26.3	
COc1ccc(-c2cc(C(=O)N[C@@H]3c4cc5c(cc4[C@@H](c4cc(OC)c(OC)c(OC)c4)[C@H]4C(=O)OC[C@@H]43)OCO5)n[nH]2)cc1OC	25.1	45.3	39.5	31.6	36.3	
COc1cc([C@@H]2c3cc4c(cc3[C@@H](NC(=O)c3cc(-c5ccccc5)[nH]n3)[C@H]3COC(=O)[C@H]23)OCO4)cc(OC)c1OC	7.5	16.3	28.9	30.2	26.5	
COc1cc([C@@H]2c3cc4c(cc3[C@@H](NC(=O)c3cc(-c5ccc([N+](=O)[O-])cc5)on3)[C@H]3COC(=O)[C@H]23)OCO4)cc(OC)c1OC	7.5	16.8	17.9	26.4	22.6	
COc1ccc(-c2cc(C(=O)N[C@@H]3c4cc5c(cc4[C@@H](c4cc(OC)c(OC)c(OC)c4)[C@H]4C(=O)OC[C@@H]43)OCO5)no2)cc1	11.2	22.5	38.1	30.3	32.1	
COc1ccc(-c2cc(C(=O)N[C@@H]3c4cc5c(cc4[C@@H](c4cc(OC)c(OC)c(OC)c4)[C@H]4C(=O)OC[C@@H]43)OCO5)nc3cc(-c4ccccc4)nn23)cc1OC	14.4	10.7	17.3	19.3	14.5	
COc1cc([C@@H]2c3cc4c(cc3[C@@H](NC(=O)c3cc(-c5ccc([N+](=O)[O-])cc5)[nH]n3)[C@H]3COC(=O)[C@H]23)OCO4)cc(OC)c1OC	14.6		19.4	23.5	20.6	
COc1cc([C@@H]2c3cc4c(cc3[C@@H](NC(=O)c3cc(-c5ccc(F)c(F)c5)[nH]n3)[C@H]3COC(=O)[C@H]23)OCO4)cc(OC)c1OC	14.9	25.6	15.8	32.5	10.8	
COc1cc([C@@H]2c3cc4c(cc3[C@@H](NC(=O)c3cc(-c5ccccc5)on3)[C@H]3COC(=O)[C@H]23)OCO4)cc(OC)c1OC	5.9	16.3	13.6	17.5	19.5	
COc1ccc(-c2cc(C(=O)N[C@@H]3c4cc5c(cc4[C@@H](c4cc(OC)c(OC)c(OC)c4)[C@H]4C(=O)OC[C@@H]43)OCO5)no2)cc1OC	13.3	12.7	23.1	23.1	38.4	
COc1cc([C@@H]2c3cc4c(cc3[C@@H](NC(=O)c3cc(-c5ccc(Cl)c(Cl)c5)on3)[C@H]3COC(=O)[C@H]23)OCO4)cc(OC)c1OC	12.6	22.7	31.1	16.8	11.2	
COc1cc([C@@H]2c3cc4c(cc3[C@H](O)[C@H]3COC(=O)[C@H]23)OCO4)cc(OC)c1OC [PODOFILOX]	2.8	2.5	3.6	2.3	1.02	Activity [6]: 78.31%; Activity [8]: 3.67%; Activity [14]: 16.24%; Activity [19]: 1.83%
